Measured values reported in ChEMBL document CHEMBL1122043, “A new class of nitrosoureas. 4. Synthesis and antitumor activity of disaccharide derivatives of 3,3-disubstituted 1-(2-chloroethyl)-1-nitrosoureas” (J Med Chem, 1982).

Legend:
[1] = Therapeutic index value for anti-L1210 activity.; conditions: mouse; for selectivity ratio: read-out: TI
How it was run: (§1)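 Mice were male BDF1 inoculated ip with 10^5 L1210 cells. Ip treatment began 24 h later. Therapeutic ratio = OD/ILS30. ILS30 is the daily dose giving a 30% increase in life-span over control. OD is the daily dose giving the maximum increase in life-span.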

L1210 [2] = assay: Antitumor activity against Leukemia L1210 cells in male BDF1 mice at the dose of 400 mg/kg/day x5 (i.p.) expressed as maximal increase in life-span; type: functional, Mus musculus; conditions: route intraperitoneal
How it was run: (§2)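 L1210 leukemia cells (10^5) given ip to male BDF1 mice. Ip dosing started 24 h after inoculation and was given once daily for 5 days. Life-span increase was calculated as ILS (%) = (T/C-1) × 100. Optimal dose was the daily dose giving the maximum increase in life-span.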

[3] = Therapeutic index value for anti-Ehrlich activity.; conditions: mouse; for selectivity ratio: read-out: TI
How it was run: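 Ehrlich ascites cells (10^6) were inoculated ip into 5 female ICR mice. Ip dosing began 24 h later and was given once daily for 5 days. Therapeutic ratio = MTD/MED. MED is the minimum dose giving 100% inhibition of tumor growth. MTD is the maximum dose giving 100% inhibition without mouse deaths.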

L1210 [4] = assay: Antitumor activity against Leukemia L1210 cells in BDF1 mice at the dose of 50 mg/kg/day x5 (i.p.) expressed as maximal increase in life-span; type: functional, Mus musculus; conditions: route intraperitoneal; how it was run: as §2
L1210 [5] = assay: Antitumor activity against Leukemia L1210 cells in male BDF1 mice at the dose of 230 mg/kg/day x1 (i.p.) expressed as maximal increase in life-span; type: functional, Mus musculus; conditions: route intraperitoneal
How it was run: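 Male BDF1 mice (six or eight) received 10^5 L1210 cells ip. A single ip dose, in (mg/kg)/day × 1, was given 24 h after inoculation. ILS (%) = (T/C-1) × 100. The optimal dose was the dose giving the maximum increase in life-span.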

L1210 [6] = assay: Antitumor activity against Leukemia L1210 cells in BDF1 mice at the dose of 130 mg/kg/ day *5 (i.p.) expressed as maximal increase in life-span; type: functional, Mus musculus; conditions: route intraperitoneal; in the assay text read “25 mg/kg/ day” for “130 mg/kg/ day”; how it was run: as §2
[7] = […] required for antitumor activity against Ehrlich ascites carcinoma cells in […] mice.; type: functional, Mus musculus
L1210 [8] = assay: Antitumor activity against Leukemia L1210 cells in male BDF1 mice at the dose of 100 mg/kg/day x5 (i.p.) expressed as maximal increase in life-span; type: functional, Mus musculus; conditions: route intraperitoneal; how it was run: as §2
[9] = Therapeutic index value for anti L1210 activity; Inactive; how it was run: as §1
L1210 [10] = assay: Antitumor activity against Leukemia L1210 cells in male BDF1 mice at the dose of 200 mg/kg/day x5 (i.p.) expressed as maximal increase in life-span; type: functional, Mus musculus; conditions: route intraperitoneal; how it was run: as §2
L1210 [11] = assay: Antitumor activity against Leukemia L1210 cells in BDF1 mice at the dose of 6.25 mg/kg/day x5 (i.p.) expressed as maximal increase in life-span; type: functional, Mus musculus; conditions: route intraperitoneal; how it was run: as §2
L1210 [12] = assay: Antitumor activity against Leukemia L1210 cells in BDF1 mice at the dose of 25 mg/kg/day x1 (i.p.) expressed as maximal increase in life-span; conditions: route intraperitoneal
L1210 [13] = assay: Antitumor activity against Leukemia L1210 cells in BDF1 mice at the dose of 6.25 mg/kg/day x 5 (ip), maximum increase in life-span; type: functional, Mus musculus
How it was run: (§3)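 Male BDF1 mice were inoculated ip with 10^5 L1210 leukemia cells. Drug was given ip once daily for 5 days, starting 24 h after inoculation. ILS (%) = (T/C-1) × 100. The recorded value is the ILS at the optimal dose, meaning the daily dose giving the maximum increase in life-span.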

[14] = Maximum tolerated dose required antitumor activity against Ehrlich ascites carcinoma cells in female ICR mice.
[15] = Minimum effective dose required for antitumor activity against Ehrlich ascites carcinoma cells in female ICR mice.
L1210 [16] = assay: Antitumor activity against Leukemia L1210 cells in male BDF1 mice at the dose of 6.25 mg/kg/day x5 (i.p.) expressed as maximal increase in life-span; type: functional, Mus musculus; conditions: route intraperitoneal; how it was run: as §2
L1210 [17] = assay: Antitumor activity against Leukemia L1210 cells in male BDF1 mice at the dose of 50 mg/kg/day x5 (i.p.) expressed as maximal increase in life-span; type: functional, Mus musculus; conditions: route intraperitoneal; how it was run: as §2
L1210 [18] = assay: Antitumor activity against Leukemia L1210 cells in BDF1 mice at the dose of 400 mg/kg/day x 5 (ip), maximum increase in life-span; type: functional, Mus musculus; how it was run: as §3
L1210 [19] = assay: Antitumor activity against Leukemia L1210 cells in male BDF1 mice at the dose of 200 mg/kg/day x5 (ip) expressed as maximal increase in life-span; type: functional, Mus musculus; how it was run: as §2
L1210 [20] = assay: Antitumor activity against Leukemia L1210 cells in male BDF1 mice at the dose of 25 mg/kg/day x5 (i.p.) expressed as maximal increase in life-span; type: functional, Mus musculus; conditions: route intraperitoneal; how it was run: as §3
L1210 [21] = assay: Antitumor activity against Leukemia L1210 cells in BDF1 mice at the dose of 50 mg/kg/day x 1 (i.p.), ILS30; conditions: route intraperitoneal

Structure (SMILES)	selectivity ratio [1]	selectivity ratio [3]	MED [7] [mg kg-1 5day-1]	ILS30 (L1210 [8])	also measured
CC(C)CN(C(=O)N(CCCl)N=O)C1OC(COC2OC(CO)C(O)C(O)C2O)C(O)C(O)C1O (stereo unspecified)	1.1	1	–	–	ILS30 (L1210 [2]): 350
CC(C)CN(C(=O)N(CCCl)N=O)C1OC(CO)C(O)C(O)C1O (stereo unspecified)	50	–	–	–	ILS30 (L1210 [4]): 1; ILS30 (L1210 [5]): 2.6; TI [1]: 34.2; ILS30 (L1210 [6]): 0.73
CCC(C)N(C(=O)N(CCCl)N=O)C1OC(CO)C(OC2OC(CO)C(O)C(O)C2O)C(O)C1O (stereo unspecified)	66.7	128	1.56	1.5	–
CN(C(=O)N(CCCl)N=O)C1OC(CO)C(OC2OC(CO)C(O)C(O)C2O)C(O)C1O (stereo unspecified)	11.4	32	–	8.8	–
CC(C)N(C(=O)N(CCCl)N=O)C1OC(CO)C(OC2OC(CO)C(O)C(O)C2O)C(O)C1O (stereo unspecified)	18.5	32	–	5.4	–
CCCCCCCCCCCCCCCCN(C(=O)N(CCCl)N=O)C1OC(CO)C(OC2OC(CO)C(O)C(O)C2O)C(O)C1O (stereo unspecified)	–	32	–	–	TI [9]: Not Active
O=NN(CCCl)C(=O)N(CC1CCCO1)C1OC(CO)C(OC2OC(CO)C(O)C(O)C2O)C(O)C1O (stereo unspecified)	33.3	64	3.12	–	ILS30 (L1210 [10]): 6
CCCCCN(C(=O)N(CCCl)N=O)C1OC(CO)C(OC2OC(CO)C(O)C(O)C2O)C(O)C1O (stereo unspecified)	28.6	64	3.12	3.5	–
COCCN(C(=O)N(CCCl)N=O)C1OC(CO)C(OC2OC(CO)C(O)C(O)C2O)C(O)C1O (stereo unspecified)	11.8	64	3.12	–	ILS30 (L1210 [10]): 17
C=CCCN(C(=O)N(CCCl)N=O)C1OC(CO)C(OC2OC(CO)C(O)C(O)C2O)C(O)C1O (stereo unspecified)	64.5	128	1.56	–	ILS30 (L1210 [10]): 3.1
C=C(C)CN(C(=O)N(CCCl)N=O)C1OC(CO)C(OC2OC(CO)C(O)C(O)C2O)C(O)C1O (stereo unspecified)	62.5	128	1.56	–	ILS30 (L1210 [10]): 3.2
CCOCCN(C(=O)N(CCCl)N=O)C1OC(CO)C(OC2OC(CO)C(O)C(O)C2O)C(O)C1O (stereo unspecified)	37	64	3.12	2.7	–
O=NN(CCCl)C(=O)N[C@@H]1O[C@H](CO)[C@@H](O)[C@H](O)[C@H]1O	7.8	32	–	–	ILS30 (L1210 [11]): 0.8; ILS30 (L1210 [12]): 1.1; ILS max (L1210 [13]): >198.6%; MTD [14]: 12.5 mg kg-1 5day-1; MED [15]: 0.39 mg kg-1 5day-1; ILS30 (L1210 [16]): 0.8
COCCCN(C(=O)N(CCCl)N=O)C1OC(CO)C(OC2OC(CO)C(O)C(O)C2O)C(O)C1O (stereo unspecified)	26.7	64	3.12	–	ILS30 (L1210 [10]): 7.5
CCCN(C(=O)N(CCCl)N=O)C1OC(CO)C(OC2OC(CO)C(O)C(O)C2O)C(O)C1O (stereo unspecified)	20.4	64	–	4.9	–
CCCCCCN(C(=O)N(CCCl)N=O)C1OC(CO)C(OC2OC(CO)C(O)C(O)C2O)C(O)C1O (stereo unspecified)	3.6	32	–	–	ILS30 (L1210 [17]): 14
O=NN(CCCl)C(=O)N(Cc1ccc(Cl)cc1)C1OC(CO)C(OC2OC(CO)C(O)C(O)C2O)C(O)C1O (stereo unspecified)	10	128	1.56	–	ILS30 (L1210 [10]): 20
O=NN(CCCl)C(=O)N(CC1CCCCC1)C1OC(CO)C(OC2OC(CO)C(O)C(O)C2O)C(O)C1O (stereo unspecified)	12.5	32	3.12	8	–
O=NN(CCCl)C(=O)N(CC1CC1)C1OC(CO)C(OC2OC(CO)C(O)C(O)C2O)C(O)C1O (stereo unspecified)	28.6	64	1.56	3.5	–
CC(=O)OCC1OC(N(CC(C)C)C(=O)N(CCCl)N=O)C(OC(C)=O)C(OC(C)=O)C1COCC1OC(COC(C)=O)C(OC(C)=O)C(OC(C)=O)C1OC(C)=O (stereo unspecified)	–	–	–	–	ILS max (L1210 [18]): 18%
C=CCN(C(=O)N(CCCl)N=O)C1OC(CO)C(OC2OC(CO)C(O)C(O)C2O)C(O)C1O (stereo unspecified)	50	64	1.56	2	–
CCCCN(C(=O)N(CCCl)N=O)C1OC(CO)C(OC2OC(CO)C(O)C(O)C2O)C(O)C1O (stereo unspecified)	22.2	32	6.25	4.5	–
CC(C)CN(C(=O)N(CCCl)N=O)C1OC(CO)C(OC2OC(CO)C(O)C(O)C2O)C(O)C1O (stereo in doubt; 37)	–	–	–	1.2	ILS30 (L1210 [5]): 7.3; TI [3]: 256
CC(C)CN(C(=O)N(CCCl)N=O)C1OC(CO)C(OC2OC(CO)C(O)C(O)C2O)C(O)C1O (stereo in doubt; 63)	–	–	100	–	ILS30 (L1210 [19]): 160; TI [1]: 1.3; TI [3]: 2
O=NN(CCCl)C(=O)NC1CCCCC1 [LOMUSTINE]	5.1	4	–	–	ILS30 (L1210 [20]): 4.9; MTD [14]: 50 mg kg-1 5day-1; MED [15]: 12.5 mg kg-1 5day-1; ILS30 (L1210 [21]): 9.3 mg/kg
Cc1ncc(CNC(=O)N(CCCl)N=O)c(N)n1 [NIMUSTINE]	9.3	8	–	–	ILS30 (L1210 [20]): 2.9; MTD [14]: 25 mg kg-1 5day-1; MED [15]: 3.12 mg kg-1 5day-1
